Data set [1] is described as follows: Cytotoxicity against human MC65 cells after 72 hrs. To be noted: mc65, 72 h.
In data set [2] the target is Amyloid-beta precursor protein (Homo sapiens) (UniProt P05067). The experiment in a line: Inhibition of APP expressed in human MC65 cells assessed as inhibition of amyloid beta oligomer formation at 10 uM by Western blotting after removal of tetracycline.
The target is the same in data set [3]. The experiment in a line: Inhibition of APP expressed in human MC65 cells assessed as inhibition of amyloid beta 42 oligomerization by transmission electron microscopy. The data set is classed as cell-based.
The nature of data set [4]: Cytotoxicity against mouse NK cells after 24 hrs.
Data set [5] relates to MC65. As to the kind of experiment: Binding affinity to cell membrane/lipid raft of human MC65 cells after 24 hrs by immunocytometry. The data set is classed as cell-based. A digest of the protocol: (§1)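 MC65 cells exposed to compound (10 μM) for 24 h, fixed in 4% paraformaldehyde, permeabilized with 0.1% Triton X-100, DAPI-stained. Compound's own fluorescence located by confocal microscopy (excitation 355 and 494 nm). 1.0 μm optical sections through the cell depth, projected into a composite image.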

The nature of data set [6]: Apparent permeability from basolateral to apical side of human Caco-2 cells. The data set is classed as ADME, cell-based. In a few lines:
(§2)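 Caco-2 cells, passages 30-50, grown 21 days on transwell inserts to confluence; TEER >400 ohm·cm² and lucifer yellow permeability <1 × 10^-6 cm/s. Compound at 10 μM added apical or basolateral in HBSS, 37 °C with shaking. Sampling at 30, 60, 120 min, HPLC with fluorescence detection. Permeability calculated by Fick's law; efflux ratio is B-A/A-B.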
Background: Caco-2 monolayers are a common model of the intestinal barrier.

For data set [7], the system named is MC65. The experiment in a line: Cytoprotective activity against amyloid-beta oligomer-induced cytotoxicity in human MC65 cells after 72 hrs.
Data set [8] in a line: Apparent permeability from apical to basolateral side of human Caco-2 cells. The format is ADME, cell-based. In a few lines: as §2
For data set [9], the system named is MC65. The experiment in a line: Binding affinity to amyloid beta expressed in human MC65 cells after 24 hrs by immunocytometry. The format is cell-based. A digest of the protocol:
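MC65 cells, 1 × 10^4/well, given compounds (10 μM) right after TC removal, 24 h. Surface stained with Alexa 488-CTX-B on ice, then fixed in 4% paraformaldehyde and permeabilized with Triton X-100. Stained with A11 oligomer antibody plus Alexa 568 secondary, DAPI counterstain. Confocal imaging; red puncta per cell averaged over five areas.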

For data set [10], the system named is MC65. As to the kind of experiment: Antioxidant activity in human MC65 cells assessed as decrease in oxidative stress by DCFH-DA assay. The format is functional, cell-based. A digest of the protocol: (§3)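 MC65 cells, 4 × 10^4/well, grown 24 h, then exposed to compounds in Opti-MEM with or without TC for 24 h (blanks with compound only). DCFH-DA loaded at 25 μM final for 30 min at 37 °C, medium replaced, fluorescence read at 485/530 nm. Expressed as % of parallel -TC cultures, n = 5.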

In data set [11] the test system is SH-SY5Y. The experiment in a line: Cytoprotective activity against amyloid-beta oligomer-induced cytotoxicity in human SH-SY5Y cells after 48 hrs.
Another data set deals with Spleen. As to the kind of experiment: Toxicity against mouse spleen after 24 hrs. The data set is classed as tissue-based. As to conditions: in vitro.
The target of data set [12] is Amyloid-beta precursor protein (Homo sapiens) (UniProt P05067). As to the kind of experiment: Inhibition of APP expressed in human MC65 cells assessed as inhibition of amyloid beta oligomer formation at 10 uM by Western blotting. The format is cell-based. In a few lines:
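MC65 cells, 1 × 10^6/well, exposed to compounds (10 μM) in Opti-MEM with or without TC for 24 h. Lysates (10 μg protein) run on 10-20% tris-tricine SDS-PAGE and blotted with 6E10 (1:2000), HRP secondary, chemiluminescence. Three independent experiments.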
In general terms: Immunoblotting shows a protein as a band on a membrane.

Data set [13] concerns SH-SY5Y. As to the kind of experiment: Cytoprotective activity against amyloid-beta oligomer-induced cytotoxicity in human SH-SY5Y cells at 16 uM after 48 hrs.
Data set [14] deals with SH-SY5Y. The experiment in a line: Cytotoxicity against human SH-SY5Y cells after 48 hrs.
For data set [15], the system named is MC65. As to the kind of experiment: Antioxidant activity in human MC65 cells assessed as decrease in lipid peroxidation by DCFH-DA assay. The format is functional, cell-based. To be noted: in the assay text read “intracellular oxidative stress” for “lipid peroxidation”. In a few lines:
as §3

The nature of data set [16]: Cellular uptake in human MC65 cells after 24 hrs by immunocytometry. The data set is classed as ADME, cell-based. To be noted: mc65, 24 h. A digest of the protocol: as §1
Data set [17] deals with SH-SY5Y. The experiment in a line: Cytoprotective activity against amyloid-beta oligomer-induced cytotoxicity in human SH-SY5Y cells at 2 to 8 uM after 48 hrs.

The values that follow come from ChEMBL document CHEMBL1250472, “"Clicked" bivalent ligands containing curcumin and cholesterol as multifunctional abeta oligomerization inhibitors: design, synthesis, and biological characterization” (J Med Chem, 2010).

The term Papp B→A denotes the apparent permeability from the basolateral to the apical side of a cell layer. As usually defined, the Papp A→B is the apparent permeability from the apical to the basolateral side of a cell layer.

Calls of active or inactive are those of the source. The rule behind the calls is not given here.

Amyloid-beta precursor protein (Homo sapiens), sequence (P05067 whole entry): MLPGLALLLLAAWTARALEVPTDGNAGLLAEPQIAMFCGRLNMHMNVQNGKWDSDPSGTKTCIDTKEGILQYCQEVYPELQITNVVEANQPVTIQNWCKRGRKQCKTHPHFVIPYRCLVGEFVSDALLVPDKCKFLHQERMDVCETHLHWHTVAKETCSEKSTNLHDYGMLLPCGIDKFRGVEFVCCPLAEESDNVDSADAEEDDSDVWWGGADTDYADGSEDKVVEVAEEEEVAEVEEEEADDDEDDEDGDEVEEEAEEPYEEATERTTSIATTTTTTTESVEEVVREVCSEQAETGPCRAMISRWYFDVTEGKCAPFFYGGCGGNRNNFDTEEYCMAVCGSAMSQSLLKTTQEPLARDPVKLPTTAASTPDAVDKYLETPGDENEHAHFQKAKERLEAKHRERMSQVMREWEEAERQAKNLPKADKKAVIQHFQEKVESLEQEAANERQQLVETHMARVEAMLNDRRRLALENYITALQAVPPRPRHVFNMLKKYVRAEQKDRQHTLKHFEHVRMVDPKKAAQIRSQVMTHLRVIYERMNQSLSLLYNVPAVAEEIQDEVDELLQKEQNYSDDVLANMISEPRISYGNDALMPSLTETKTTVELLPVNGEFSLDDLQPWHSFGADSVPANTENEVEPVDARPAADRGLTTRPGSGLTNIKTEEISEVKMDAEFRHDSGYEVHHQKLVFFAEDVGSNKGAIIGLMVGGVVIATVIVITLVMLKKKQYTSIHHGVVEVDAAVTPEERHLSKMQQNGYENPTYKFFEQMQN

In the case of `COc1cc(/C=C/C(=O)/C=C(O)/C=C/c2ccc(OCc3cn(CCCCCCNC(=O)CCNC(=O)CCNC(=O)CO[C@H]4CC[C@@]5(C)C(=CC[C@H]6[C@@H]7CC[C@H]([C@H](C)CCCC(C)C)[C@@]7(C)CC[C@@H]65)C4)nn3)c(OC)c2)ccc1O`, the Activity result in data set [1] is reported as “Non-toxic”.
For the compound `CCCCNC(=O)CCC(=O)NCCCCCCn1cc(COc2ccc(/C=C/C(O)=C/C(=O)/C=C/c3ccc(O)c(OC)c3)cc2OC)nn1`, the inhibition entry in [2] was “inactive”.
The same measure, in the same setting: the result for `COc1cc(/C=C/C(=O)/C=C(O)/C=C/c2ccc(OCc3cn(CCCCNC(=O)CCNC(=O)CO[C@H]4CC[C@@]5(C)C(=CC[C@H]6[C@@H]7CC[C@H]([C@H](C)CCCC(C)C)[C@@]7(C)CC[C@@H]65)C4)nn3)c(OC)c2)ccc1O` reads “Active”; that for `COc1cc(/C=C/C(=O)/C(Cc2cn(CCCCNC(=O)CCNC(=O)CO[C@H]3CC[C@@]4(C)C(=CC[C@H]5[C@@H]6CC[C@H]([C@H](C)CCCC(C)C)[C@@]6(C)CC[C@@H]54)C3)nn2)=C(O)/C=C/c2ccc(O)c(OC)c2)ccc1O`, “Active”.
As for `COc1cc(/C=C/C(=O)/C(Cc2cn(CCCCCCNC(=O)CCNC(=O)CCNC(=O)CO[C@H]3CC[C@@]4(C)C(=CC[C@H]5[C@@H]6CC[C@H]([C@H](C)CCCC(C)C)[C@@]6(C)CC[C@@H]54)C3)nn2)=C(O)/C=C/c2ccc(O)c(OC)c2)ccc1O`, the inhibition result in data set [3], in data set [2] and in [12] was “Active” throughout. The Activity entry in data set [4] was “Non-toxic”; with MC65 [7] it was “Dose-dependent effect”; in the data set with Spleen, “Toxic”. The outcome in the data set on MC65 [5], with MC65 [10] and in the data set on SH-SY5Y [11] was Active. Also, the basolateral-to-apical permeability (Papp B→A) in [6] is 4.7 ×10⁻⁶ cm/s. Moreover, the Papp A→B in [8] was determined as 7.1 ×10⁻⁶ cm/s. Also, the outcome in the data set with MC65 [9] was inactive.
For `COc1cc(/C=C/C(=O)/C=C(O)/C=C/c2ccc(OCc3cn(CCCCNC(=O)CCNC(=O)CCNC(=O)CO[C@H]4CC[C@@]5(C)C(=CC[C@H]6[C@@H]7CC[C@H]([C@H](C)CCCC(C)C)[C@@]7(C)CC[C@@H]65)C4)nn3)c(OC)c2)ccc1O`, the inhibition entry in data set [2] is “Active”.
Consider `COc1cc(/C=C/C(=O)/C(Cc2cn(CCCCNC(=O)CO[C@H]3CC[C@@]4(C)C(=CC[C@H]5[C@@H]6CC[C@H]([C@H](C)CCCC(C)C)[C@@]6(C)CC[C@@H]54)C3)nn2)=C(O)/C=C/c2ccc(O)c(OC)c2)ccc1O`, for which the inhibition entry in [2] is “inactive”.
On to `COc1cc(/C=C/C(=O)/C=C(O)/C=C/c2ccc(OCc3cn(CCCCCCNC(=O)CO[C@H]4CC[C@@]5(C)C(=CC[C@H]6[C@@H]7CC[C@H]([C@H](C)CCCC(C)C)[C@@]7(C)CC[C@@H]65)C4)nn3)c(OC)c2)ccc1O`, for which the inhibition entry in [2] is “inactive”.
For `COc1cc(/C=C/C(=O)/C(Cc2cn(CCCCCCNC(=O)CO[C@H]3CC[C@@]4(C)C(=CC[C@H]5[C@@H]6CC[C@H]([C@H](C)CCCC(C)C)[C@@]6(C)CC[C@@H]54)C3)nn2)=C(O)/C=C/c2ccc(O)c(OC)c2)ccc1O`, in data set [2], the inhibition result is “inactive”.
On to `COc1cc(/C=C/C(=O)/C=C(O)/C=C/c2ccc(OCc3cn(CCCCCCNC(=O)CCNC(=O)CO[C@H]4CC[C@@]5(C)C(=CC[C@H]6[C@@H]7CC[C@H]([C@H](C)CCCC(C)C)[C@@]7(C)CC[C@@H]65)C4)nn3)c(OC)c2)ccc1O`, for which the inhibition result in data set [2] was “Active”.
Regarding `COc1cc(/C=C/C(=O)/C(Cc2cn(CCCCNC(=O)CCNC(=O)CCNC(=O)CO[C@H]3CC[C@@]4(C)C(=CC[C@H]5[C@@H]6CC[C@H]([C@H](C)CCCC(C)C)[C@@]6(C)CC[C@@H]54)C3)nn2)=C(O)/C=C/c2ccc(O)c(OC)c2)ccc1O`, in data set [2], the inhibition entry was “Active”.
Consider `CCCCNC(=O)CCC(=O)NCCCCCCn1cc(C/C(C(=O)/C=C/c2ccc(O)c(OC)c2)=C(O)\C=C\c2ccc(O)c(OC)c2)nn1`, for which, in data set [2], the inhibition result is “inactive”.
As for `COc1cc(/C=C/C(=O)/C=C(O)/C=C/c2ccc(OCc3cn(CCCCNC(=O)CO[C@H]4CC[C@@]5(C)C(=CC[C@H]6[C@@H]7CC[C@H]([C@H](C)CCCC(C)C)[C@@]7(C)CC[C@@H]65)C4)nn3)c(OC)c2)ccc1O`, the inhibition result in data set [2] was “inactive”.
On to `COc1cc(/C=C/C(=O)CC(=O)/C=C/c2ccc(O)c(OC)c2)ccc1O` [CURCUMIN], for which the inhibition entry in data set [3] was “Active”. Besides, the result with SH-SY5Y [13] was inactive. Further, the result in the data set with MC65 [7], with MC65 [10], in the data set on MC65 [15] and in the data set with SH-SY5Y [17] was Active. Also, the Activity entry in the data set with SH-SY5Y [14] is “Toxic”. The inhibition result in [2] is “inactive”. In addition, the Drug uptake entry in data set [16] is listed as “Active”.
Consider `COc1cc(/C=C/C(=O)/C(Cc2cn(CCCCCCNC(=O)CCNC(=O)CO[C@H]3CC[C@@]4(C)C(=CC[C@H]5[C@@H]6CC[C@H]([C@H](C)CCCC(C)C)[C@@]6(C)CC[C@@H]54)C3)nn2)=C(O)/C=C/c2ccc(O)c(OC)c2)ccc1O`, for which the inhibition result in [2] is “Active”. The Activity entry in [1] was “Non-toxic”.
